The record followed here is ChEMBL document CHEMBL1133105, “Antimalarial, antitrypanosomal, and antileishmanial activities and cytotoxicity of bis(9-amino-6-chloro-2-methoxyacridines): influence of the linker” (J Med Chem, 2000).

As usually defined, the pIC50 is the negative decadic logarithm of the IC50, by convention in mol/L. Read a high pIC50 as a small IC50.

Each structure is given as a SMILES string. pIC50: −log10 of the molar value.

One test deals with Leishmania infantum. As to the kind of experiment: Percentage of activity against Leishmania infantum 6.25 uM.
Settings: not given
Format: functional. The gist of the method:
(§1)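 Starch-stimulated mouse peritoneal macrophages, 30 000/well, infected after 24 h with spleen-derived L. infantum amastigotes (10:1) together with 2-fold drug dilutions (12.5–1.56 µM). Incubated 7 days at 37 °C, 5% CO2. Wright-stained slides scored microscopically as % reduction of total parasite load or of infected macrophages. Uninfected treated cultures judged microscopically for macrophage toxicity.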
In the case of `COc1ccc2nc3cc(Cl)ccc3c(NCCCN3CCN(CCCNc4c5ccc(Cl)cc5nc5ccc(OC)cc45)CC3)c2c1`, the “Antileishmanial activity (% reduction of parasite load)” value came to 0%.

Another test has as its system Leishmania infantum. As to the kind of experiment: Percentage of activity against Leishmania infantum at 1.56 uM. Format: functional.
Settings: not given
The gist of the method:
as §1
For the compound `COc1ccc2nc3cc(Cl)ccc3c(NCCCN3CCN(CCCNc4c5ccc(Cl)cc5nc5ccc(OC)cc45)CC3)c2c1`, the “Antileishmanial activity (% reduction of parasite load)” value stood at 0%.

For a further test, the system named is Leishmania infantum. Put plainly: In Vitro evaluation for the percentage of activity towards Leishmania infantum at 12.5 uM Concentration. Format: functional.
Settings: not given
Put shortly:
as §1
As to `COc1ccc2nc3cc(Cl)ccc3c(NCCCN3CCN(CCCNc4c5ccc(Cl)cc5nc5ccc(OC)cc45)CC3)c2c1`, the “Percent inhibition of Leishmania infantum” value turned out to be 0%.

The test system of a further test is Leishmania infantum. Put plainly: Percentage of activity against Leishmania infantum at 3.13 uM. Format: functional.
Settings: not given
The gist of the method: as §1
Regarding `COc1ccc2nc3cc(Cl)ccc3c(NCCCN3CCN(CCCNc4c5ccc(Cl)cc5nc5ccc(OC)cc45)CC3)c2c1`, the “Percent antileishmanial activity (reduction of parasite load)” value came out at 0%.

Another test has as its system MRC5. Put plainly: Cytotoxicity on MRC-5 cells at 12.5 uM. In kind it is functional. The following applies: Homo sapiens. Put shortly: (§2)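 MRC-5 human diploid embryonic lung cells seeded at 5 000/well, washed after 24 h, then given 2-fold drug dilutions (25, 12.5, 6.25, 3.13 µM) in RPMI + 5% FCS, final DMSO below 0.5%. Incubated 7 days at 37 °C, 5% CO2. MTT colorimetric read-out, scored as % reduction of absorbance at 540 nm versus untreated controls.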
The compound `COc1ccc2nc3cc(Cl)ccc3c(NCCCN3CCN(CCCNc4c5ccc(Cl)cc5nc5ccc(OC)cc45)CC3)c2c1` came in with a cytotoxicity at 12.5 µM of 0%.

The next test has as its system MRC5. As to the kind of experiment: Cytotoxicity on MRC-5 cells at 25 uM. Format: functional. As to conditions: Homo sapiens. Put shortly:
as §2
`COc1ccc2nc3cc(Cl)ccc3c(NCCCN3CCN(CCCNc4c5ccc(Cl)cc5nc5ccc(OC)cc45)CC3)c2c1` displayed a cytotoxicity at 25 µM of 0%.

A further test deals with MRC5. Put plainly: Cytotoxicity on MRC-5 cells at 3.13 uM. In kind it is functional. The following applies: Homo sapiens. The gist of the method:
as §2
In turn, `COc1ccc2nc3cc(Cl)ccc3c(NCCCN3CCN(CCCNc4c5ccc(Cl)cc5nc5ccc(OC)cc45)CC3)c2c1` returned a cytotoxicity at 3.13 µM of 0%.

In the next test the test system is MRC5. Put plainly: Cytotoxicity on MRC-5 cells at 6.25 uM. Format: functional. As to conditions: Homo sapiens. Put shortly:
as §2
In the case of `COc1ccc2nc3cc(Cl)ccc3c(NCCCN3CCN(CCCNc4c5ccc(Cl)cc5nc5ccc(OC)cc45)CC3)c2c1`, the cytotoxicity at 6.25 µM worked out at 0%.

The subject of another test is Plasmodium falciparum. Put plainly: Parasite growth inhibition against Plasmodium falciparum W2. Format: functional, organism-based.
Settings: not given
Put shortly:
(§3)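 Asynchronous cultures of each strain on human erythrocytes (0.5% parasitemia, 1% final hematocrit) were exposed to serially diluted drug for 24 h at 37 °C. Then 0.5 µCi [3H]hypoxanthine per well was added for 24 h. Incorporation was compared with a drug-free control on the same plate. IC50 was taken from the concentration-response curve as the mean of several independent experiments. DMSO was at most 0.1%.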
The compound `COc1ccc2nc3cc(Cl)ccc3c(NCCCN3CCN(CCCNc4c5ccc(Cl)cc5nc5ccc(OC)cc45)CC3)c2c1` had a pIC50 of 7.92.

In another test the test system is Plasmodium falciparum. As to the kind of experiment: Parasite growth inhibition against Plasmodium falciparum F32A. In kind it is functional, organism-based.
Settings: not given
The gist of the method: as §3
Take `COc1ccc2nc3cc(Cl)ccc3c(NCCCN3CCN(CCCNc4c5ccc(Cl)cc5nc5ccc(OC)cc45)CC3)c2c1`: the pIC50 is 8.10.

Another test has as its system Plasmodium falciparum. Put plainly: Parasite growth inhibition against Plasmodium falciparum FCM29. Format: functional, organism-based.
Settings: not given
Put shortly: as §3
As for `COc1ccc2nc3cc(Cl)ccc3c(NCCCN3CCN(CCCNc4c5ccc(Cl)cc5nc5ccc(OC)cc45)CC3)c2c1`, the negative-log IC50 (pIC50) is 7.89.

The subject of a further test is Plasmodium falciparum. As to the kind of experiment: Parasite growth inhibition against Plasmodium falciparum FCR3. In kind it is functional, organism-based.
Settings: not given
The gist of the method: as §3
In turn, `COc1ccc2nc3cc(Cl)ccc3c(NCCCN3CCN(CCCNc4c5ccc(Cl)cc5nc5ccc(OC)cc45)CC3)c2c1` had a pIC50 of 7.74.

For a further test, the system named is Plasmodium falciparum. As to the kind of experiment: In vitro sensitivity for Plasmodium falciparum FcB1R. In kind it is functional, organism-based.
Settings: not given
Put shortly: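 Asynchronous P. falciparum cultures in human erythrocytes (0.5% parasitemia, 1% haematocrit) exposed to serially diluted drug for 24 h at 37 °C. [3H]hypoxanthine (0.5 µCi/well) then added for a further 24 h. Uptake compared with drug-free controls on the same plate. IC50 taken from the concentration–response curve, averaged over independent experiments. DMSO ≤0.1%.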
As for `COc1ccc2nc3cc(Cl)ccc3c(NCCCN3CCN(CCCNc4c5ccc(Cl)cc5nc5ccc(OC)cc45)CC3)c2c1`, the pIC50 was 7.77.

The test system of the next test is Plasmodium falciparum. As to the kind of experiment: Parasite growth inhibition against Plasmodium falciparum GP1. In kind it is functional, organism-based.
Settings: not given
Put shortly: as §3
As to `COc1ccc2nc3cc(Cl)ccc3c(NCCCN3CCN(CCCNc4c5ccc(Cl)cc5nc5ccc(OC)cc45)CC3)c2c1`, the pIC50 was 7.96.

In a further test the test system is Plasmodium falciparum. As to the kind of experiment: Parasite growth inhibition against Plasmodium falciparum K1. Format: functional, organism-based.
Settings: not given
The gist of the method:
as §3
With `COc1ccc2nc3cc(Cl)ccc3c(NCCCN3CCN(CCCNc4c5ccc(Cl)cc5nc5ccc(OC)cc45)CC3)c2c1`, the negative-log IC50 (pIC50) was 7.80.

The next test concerns Trypanosoma cruzi. As to the kind of experiment: Percentage of activity against Trypanosoma cruzi at 12.5 uM. Format: functional.
Settings: not given
Put shortly:
(§4)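 Mouse peritoneal macrophages, 30 000/well, infected after 24 h with about 100 000 T. cruzi trypomastigotes per well plus 2-fold drug dilutions (12.5–1.56 µM). Incubated 4 days at 37 °C, 5% CO2. Methanol-fixed, Giemsa-stained and scored microscopically as % reduction of total parasite load (free trypomastigotes plus intracellular amastigotes) versus untreated controls.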
Consider `COc1ccc2nc3cc(Cl)ccc3c(NCCCN3CCN(CCCNc4c5ccc(Cl)cc5nc5ccc(OC)cc45)CC3)c2c1`, for which the “T. cruzi parasite load reduction” value is reported as 0%.

The next test deals with Trypanosoma cruzi. Put plainly: Percentage of activity against Trypanosoma cruzi at 3.13 uM.
Settings: not given
Format: functional. Put shortly:
as §4
As for `COc1ccc2nc3cc(Cl)ccc3c(NCCCN3CCN(CCCNc4c5ccc(Cl)cc5nc5ccc(OC)cc45)CC3)c2c1`, the “Reduction of T. cruzi parasite load” value is on record as 0%.

For the next test, the system named is Trypanosoma cruzi. As to the kind of experiment: Percentage of activity against Trypanosoma cruzi at 6.25 uM Concentration. Format: functional.
Settings: not given
The gist of the method:
as §4
On to `COc1ccc2nc3cc(Cl)ccc3c(NCCCN3CCN(CCCNc4c5ccc(Cl)cc5nc5ccc(OC)cc45)CC3)c2c1`, for which the “Reduction of T. cruzi parasite load” value is 0%.

For the next test, the system named is Trypanosoma brucei. As to the kind of experiment: Percentage of activity against Trypanosoma brucei at 6.25 uM.
Settings: not given
In kind it is functional. Put shortly: (§5)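 Bloodstream-form T. brucei in HMI-9 medium, 10 000 parasites/well, exposed to 12.5, 6.25, 3.13 and 1.56 µM drug for 4 days. Read-out is % inhibition of parasite multiplication. Macrophage toxicity judged on mouse primary peritoneal macrophages.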
Take `COc1ccc2nc3cc(Cl)ccc3c(NCCCN3CCN(CCCNc4c5ccc(Cl)cc5nc5ccc(OC)cc45)CC3)c2c1`: the “Inhibition of parasite multiplication” value was found to be 90%.

Another test has as its system Trypanosoma brucei. As to the kind of experiment: Percentage of activity against Trypanosoma brucei at 12.5 uM. Format: functional.
Settings: not given
Put shortly:
as §5
On to `COc1ccc2nc3cc(Cl)ccc3c(NCCCN3CCN(CCCNc4c5ccc(Cl)cc5nc5ccc(OC)cc45)CC3)c2c1`, for which the “Inhibition of parasite multiplication” value is reported as 100%.

A further test has as its system Trypanosoma brucei. Put plainly: Percentage of activity against Trypanosoma brucei at 1.56 uM. In kind it is functional.
Settings: not given
The gist of the method: as §5
`COc1ccc2nc3cc(Cl)ccc3c(NCCCN3CCN(CCCNc4c5ccc(Cl)cc5nc5ccc(OC)cc45)CC3)c2c1`: the “Percent inhibition of parasite multiplication” value turned out to be 60%.

A further test concerns Trypanosoma brucei. As to the kind of experiment: Percentage of activity against Trypanosoma brucei at 3.13 uM. In kind it is functional.
Settings: not given
Put shortly:
as §5
As for `COc1ccc2nc3cc(Cl)ccc3c(NCCCN3CCN(CCCNc4c5ccc(Cl)cc5nc5ccc(OC)cc45)CC3)c2c1`, the Parasite growth inhibition is on record as 80%.

Another test concerns Plasmodium falciparum. Put plainly: Growth inhibition of chloroquine-sensitive Plasmodium falciparum 3D7.
Settings: not given
In turn, `COc1ccc2nc3cc(Cl)ccc3c(NCCCN3CCN(CCCNc4c5ccc(Cl)cc5nc5ccc(OC)cc45)CC3)c2c1` had a pIC50 of 7.89.
